The record followed here is ChEMBL document CHEMBL1821694, “Design and synthesis of novel amide AKT1 inhibitors with selectivity over CDK2” (Bioorg Med Chem Lett, 2011).

For series [1], the target named is T1, RAC-alpha serine/threonine-protein kinase (Homo sapiens, UniProt P31749). The series is described as follows: Inhibition of AKT1.
Series [2] concerns the target Cyclin-dependent kinase 2 (Homo sapiens, UniProt P24941). Nature of the series: Inhibition of CDK2.
Series [3] in a line: Inhibition of PKA.
In series [4] the target is T1, RAC-alpha serine/threonine-protein kinase. The series is described as follows: Inhibition of AKT1-mediated PRAS40 phosphorylation in human U87MG cells after 1 hr in presence of 5% FBS by ELISA assay. The class given is cell-based, U-87MG ATCC. In outline:
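U87MG cells kept in medium with 5% FBS; inhibitor added as threefold serial dilutions, 1 h incubation at 37 °C, then phospho-PRAS40 measured. Values are means ± SD, n ≥ 3.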

A short description of series [5]: Clearance in rat. The class given is ADME, organism-based. As to conditions: in vivo.
A further series relates to Liver microsomes. The series is described as follows: Metabolic stability in rat liver microsome. The format is ADME.
A short description of series [6]: Metabolic stability in human liver microsomes assessed as compound turnover. The format is ADME, Microsome. As to conditions: read-out: Activity.

T1 sequence (P31749 whole entry): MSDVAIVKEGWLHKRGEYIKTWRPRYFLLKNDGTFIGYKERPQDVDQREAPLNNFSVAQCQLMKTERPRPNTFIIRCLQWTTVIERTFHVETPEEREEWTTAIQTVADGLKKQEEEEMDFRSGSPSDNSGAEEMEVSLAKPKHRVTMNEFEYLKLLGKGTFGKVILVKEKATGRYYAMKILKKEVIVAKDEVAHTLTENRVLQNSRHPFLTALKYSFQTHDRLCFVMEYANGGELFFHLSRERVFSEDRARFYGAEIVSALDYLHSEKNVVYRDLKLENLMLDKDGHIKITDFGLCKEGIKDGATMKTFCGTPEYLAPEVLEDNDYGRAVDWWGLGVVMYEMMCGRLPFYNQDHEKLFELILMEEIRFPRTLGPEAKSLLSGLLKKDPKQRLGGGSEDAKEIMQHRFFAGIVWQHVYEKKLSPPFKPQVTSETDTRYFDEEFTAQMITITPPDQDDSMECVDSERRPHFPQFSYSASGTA

For `N[C@H](CNC(=O)c1ccc2cnccc2c1)Cc1ccc(C(F)(F)F)cc1`, the results for the IC50 in series [1], in series [2] and in series [3] were 3.38 µM, over 25 µM and 1.56 µM, respectively.
Consider `O=C1Cc2cc(C(=O)NC(c3ccc(Cl)c(Cl)c3)C3CCNCC3)ccc2N1` (racemic), for which the IC50 in series [1] came out at 0.35 µM; in series [3], 1.15 µM.
`O=C(NC(c1cncnc1)c1ccc(Cl)c(Cl)c1)c1ccc2cnccc2c1` (racemic): the IC50 in series [1] was 12.7 µM; in series [2] it was over 25 µM; in series [3], 3.41 µM.
The matching figures for `O=C(NC(c1ccc(F)c(F)c1)C1CCNCC1)c1ccc2cnccc2c1` (racemic): 2.68 µM, over 25 µM and 0.16 µM.
Taken in the same sequence, the figures for `O=C(NC(c1ccc(Cl)c(-c2ccccc2)c1)C1CCNCC1)c1ccc2cnccc2c1` (racemic) were 0.2 µM, over 25 µM and 0.22 µM.
For the compound `O=C(NC(c1ccc(Cl)c(Cl)c1)C1CCNCC1)c1ccc2cnccc2c1` (racemic), the values for the half-maximal inhibitory concentration (IC50) in series [1], in series [2] and in series [3] were 0.04 µM, over 25 µM and 0.05 µM, respectively.
In the case of `O=C(NC(c1ccc(Cl)c(Cl)c1)C1CCNCC1)c1ccc2[nH]ncc2c1` (racemic), the values for the IC50 in series [1] and in series [3] were 0.25 µM and 0.29 µM, respectively.
For the compound `O=C(NC(c1ccc(Cl)c(Cl)c1)C1CCCCC1)c1ccc2cnccc2c1` (racemic), the results for the IC50 in series [1], in series [2] and in series [3] were 5.8 µM, over 25 µM and over 25 µM, respectively.
With `O=C(NC(c1ccc(Cl)c(F)c1)C1CCNCC1)c1ccc2cnccc2c1` (racemic), the IC50 in series [1] is 0.04 µM; in series [2], over 25 µM.
Regarding `O=C(NC(c1ccc(Cl)c(Cl)c1)C1CCNCC1)c1ccc2cnc(Cl)cc2c1` (racemic), in series [1], inhibition was half-maximal at 0.14 µM (IC50).
As for `COc1ccc(C(NC(=O)c2ccc3cnccc3c2)C2CCNCC2)cc1F` (racemic), the half-maximal inhibitory concentration (IC50) was 1.51 µM in series [1], over 25 µM in series [2] and 0.13 µM in series [3].
Regarding `O=C(NC(c1cccc(Cl)c1Cl)C1CCNCC1)c1ccc2cnccc2c1` (racemic), the IC50 is 0.12 µM in series [1], over 25 µM in series [2] and 0.1 µM in series [3].
For the compound `COc1ccc(-c2cc3cnccc3cc2C(=O)NC(c2ccc(Cl)c(Cl)c2)C2CCNCC2)cc1` (racemic), the IC50 in series [1] was 6.85 µM; in series [3], 0.67 µM.
On to `O=C(NC(c1cnc(Cl)c(Cl)c1)C1CCNCC1)c1ccc2cnccc2c1` (racemic), for which the IC50 in series [1] was 0.14 µM; in series [2], over 25 µM; in series [3] it was 0.23 µM.
The matching figures for `O=C(NC(c1ccc2ccccc2c1)C1CCNCC1)c1ccc2cnccc2c1` (racemic): 0.4 µM, over 25 µM and 0.26 µM.
Taken in the same sequence, the figures for `O=C(N[C@@H](c1ccc(Cl)c(Cl)c1)C1CCN(Cc2ccc(C(F)(F)F)cc2)CC1)c1ccc2cnccc2c1` were 2.3 µM, over 25 µM and 0.98 µM.
Regarding `O=C(NC(c1ccc(Cl)c(Cl)c1)C1CCNCC1)c1ccc2[nH]c(=O)oc2c1` (racemic), the IC50 in series [1] came out at 0.46 µM; in series [3] it was 13.7 µM.
With `O=C(NC(c1ccc(Cl)c(Cl)c1)C1CCCNC1)c1ccc2cnccc2c1` (stereo not drawn), the results for the IC50 in series [1] and in series [2] were 0.02 µM and 21 µM, respectively.
For the compound `O=C(NC(c1cccc(Cl)c1)C1CCNCC1)c1ccc2cnccc2c1` (racemic), the values for the concentration for half-maximal inhibition (IC50) in series [1], in series [2] and in series [3] were 0.07 µM, over 25 µM and 0.03 µM, respectively.
The matching figures for `O=C(NC(c1ccc(Cl)cc1)C1CCNCC1)c1ccc2cnccc2c1` (racemic): 0.19 µM, over 25 µM and 0.13 µM.
As to `N[C@H](CNc1nnc(-c2ccc3c(c2)CC(=O)N3)s1)Cc1ccc(C(F)(F)F)cc1`, the IC50 came to 0.02 µM in series [1], 0.19 µM in series [2], 0.17 µM in series [3] and 0.3 µM in series [4].
In the case of `CN1CC([C@@H](NC(=O)c2ccc3cnccc3c2)c2ccc(Cl)c(Cl)c2)C1`, the IC50 in series [1] turned out to be 0.007 µM; in series [2], 0.36 µM; in series [3], 0.01 µM.
Taken in the same sequence, the figures for `O=C(NC(c1ccccc1)C1CCNCC1)c1ccc2cnccc2c1` (racemic) were 0.85 µM, 19.7 µM and 0.25 µM.
On to `O=C(N[C@@H](c1ccc(Cl)c(Cl)c1)C1CNC1)c1ccc2cnccc2c1`, for which the IC50 is 0.007 µM in series [1], 0.69 µM in series [2], 0.01 µM in series [3] and 0.24 µM in series [4]. The same compound had a clearance in series [5] of 173 mL/min/kg. This compound returned a Stability in the series with Liver microsomes of 33.4%. Also, the metabolised in series [6] is 10.9%.
With `O=C(NC(c1ccc(Cl)c(Cl)c1)C1CCNC1)c1ccc2cnccc2c1` (mixture of isomers), the IC50 is 0.03 µM in series [1], over 25 µM in series [2] and 0.01 µM in series [3].
Taken in the same sequence, the figures for `O=C(NC(c1nccs1)C1CCNCC1)c1ccc2cnccc2c1` (racemic) were 1.57 µM, over 25 µM and 1.07 µM.
As for `O=C(N[C@H](c1ccc(Cl)c(Cl)c1)C1CNC1)c1ccc2cnccc2c1`, the IC50 was determined as 0.11 µM in series [1], 9.8 µM in series [2] and 0.03 µM in series [3].
The matching figures for `O=C(NC(c1ccncc1)c1ccc(Cl)c(Cl)c1)c1ccc2cnccc2c1` (racemic): 20.4 µM, over 25 µM and over 25 µM.
For `COc1cc2cnccc2cc1C(=O)NC(c1ccc(Cl)c(Cl)c1)C1CCNCC1` (racemic), the values for the IC50 in series [1] and in series [3] were 0.039 µM and 0.03 µM, respectively.
As to `CC(C)CN1CCC([C@@H](NC(=O)c2ccc3cnccc3c2)c2ccc(Cl)c(Cl)c2)CC1`, the IC50 in series [1] is 2.14 µM; in series [2], over 25 µM; in series [3], 2.01 µM.
Taken in the same sequence, the figures for `O=C(N[C@@H](c1ccc(Cl)c(Cl)c1)C1CCN(Cc2ccccc2)CC1)c1ccc2cnccc2c1` were 0.24 µM, over 25 µM and 0.39 µM.
Consider `O=C(NC(c1ccc(Cl)c(Cl)c1)C1CCNCC1)c1ccc2cnncc2c1` (single isomer, unassigned), for which the IC50 amounted to 0.33 µM in series [1] and 0.85 µM in series [3].
Turning to `N[C@H](CNc1nnc(-c2ccc3cnccc3c2)s1)Cc1ccc(C(F)(F)F)cc1`, the IC50 came to 0.05 µM in series [2] and 0.006 µM in series [3].
For the compound `N#Cc1cc(C(NC(=O)c2ccc3cnccc3c2)C2CCNCC2)ccc1Cl` (racemic), the IC50 in series [1] is 0.08 µM; in series [2], over 25 µM; in series [3], 0.16 µM.
Turning to `O=C(NC(c1ccc(Cl)c(Cl)c1)C1CCNCC1)c1ccc2cnc(F)cc2c1` (racemic), the IC50 in series [1] was 0.02 µM; in series [2], over 25 µM; in series [3], 0.09 µM; in series [4], 0.39 µM. In addition, the clearance in series [5] is 58.3 mL/min/kg. In the series on Liver microsomes, the Stability amounted to 15.9%. Further, the metabolised in series [6] is 10%.
